The source made the active and inactive calls. The calls are words filed in the database; no cut-off is given here.
Key:
[1] = Acute toxicity in mice; type: organism-based; conditions: mouse, in vivo
Method in brief: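 Mice given compound intravenously; LD50 determined by the up and down method for small samples. Mortality counted at 15 min.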

[2] = Tested for its effect on contraction of frog rectus abdominis muscle, expressed as equipotent molar ratio relative to carbamylcholine.; type: functional
Method in brief: (§1)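 Rana pipiens rectus abdominis held at 20 °C in aerated Clark-Ringer solution, pH 7.4. Each drug concentration applied for 5 min. Equipotent molar ratio relative to carbachol determined in three-point assays.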

[3] = biological target: T1, Muscarinic acetylcholine receptor (Homo sapiens) (UniProt P20309+P08173+P11229+P08172+P08912); assay: Tested for agonist activity at muscarinic receptor in guinea pig ileum, expressed as equipotent molar ratio relative to carbamylcholine.; type: functional, tissue-based; conditions: Cavia porcellus
[4] = biological target: T1, Muscarinic acetylcholine receptor (Homo sapiens); assay: Tested for agonist activity at Muscarinic acetylcholine receptor in guinea pig ileum; type: functional, tissue-based; conditions: Cavia porcellus, target entry is the homologue from another species
[5] = organism: Mus musculus; assay: Tested for tremorolytic activity in mice, expressed as dose required to double the dose of oxotremorine inducing a predetermined (grade 2) tremor intensity.; type: functional
Method in brief: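 Antagonist given i.p. to groups of six or more mice at four linearly spaced doses including zero, 15 min before i.v. oxotremorine (log dose series, 0.1 log spacing). Median oxotremorine dose evoking grade 2 tremor estimated by Dixon up-and-down method, tremor scored visually over first 5 min. The antagonist dose doubling that median dose was found by linear regression.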

[6] = system: frog; assay: Tested for its effect on contraction of frog rectus abdominis muscle, expressed as equipotent molar ratio relative to carbamylcholine; Inactive; type: functional, tissue-based; method in brief: as §1
[7] = organism: Mus musculus; assay: Tested for mydriatic activity in mice, expressed as the dose required to cause half-maximal pupillary dilation.; type: functional
[8] = organism: Cavia porcellus; assay: Percent occupancy for 50% response calculated from (100 x ED50)/(KA+ED50).; type: functional
Method in brief: (§2)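 Isolated guinea pig ileum. Control agonist dose-response curves were run, then tissue treated with propylbenzilylcholine mustard 2×10⁻⁸ M for 15–20 min, cutting maximal response by 20–80%. Double-reciprocal plots of equieffective agonist concentrations before and after treatment gave K_A (Furchgott method). Relative efficacy was derived from K_A and ED50; occupancy for 50% response was taken as 100ED50/(K_A + ED50).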

[9] = organism: Cavia porcellus; assay: Relative efficacy calculated from KA and ED50 values; type: functional; method in brief: as §2
[10] = biological target: T1, Muscarinic acetylcholine receptor (Homo sapiens); conditions: Cavia porcellus; Ileum
[11] = biological target: T1, Muscarinic acetylcholine receptor (Homo sapiens); conditions: Cavia porcellus; Ileum; remark: listed apart in the source

Row | Compound | LD50 [1] [µmol/kg] | EPMR [2] | EPMR [3] | ED50 [4] | ED50 [5] [µmol/kg] | also measured
1 | C[C@@H]1CCC(=O)N1CC#CC[N+](C)(C)C.[I-] | 8.9 | 10 | 1.2 | 0.076 |  | 
2 | C[C@H]1CCC(=O)N1CC#CCN(C)C | 183 |  | 73.9 | 4.6 µM l-1 | 50 | EPMR [6]: inactive
3 | C[C@H]1CCC(=O)N1CC#CCN1CCCC1 | 40 | 132 |  |  | 4.2 | ED50 [7]: 66 µmol/kg
4 | CC1CCC(=O)N1CC#CCN(C)C (racemic) |  |  | 8.8 | 0.55 µM l-1 | 5.5 | 
5 | CN(C)CC#CCN1CCCC1=O |  |  |  |  |  | Occupancy [8]: 0.55%; Relative efficacy [9]: 6.51; KA [10]: 22.9 µM l-1
6 | CN1[C@@H]2CC[C@H]1C[C@@H](OC(=O)C(CO)c1ccccc1)C2 (stereo partly drawn) [ATROPINE] |  |  |  |  | 0.86 | 
7 | CC1CCC(=O)N1CC#CCN1CCCC1 (racemic) |  | 116 |  |  | 0.4 | ED50 [7]: 9 µmol/kg
8 | C[C@@H](C#CCN1CCCC1)N1CCCC1=O |  |  |  |  | 20 | 
9 | C[C@H]1CCC(=O)N1CC#CC[N+](C)(C)C.[I-] | 3.5 | 8.8 | 20 | 1.3 |  | 
10 | C[C@@H]1CCC(=O)N1CC#CCN(C)C | 426 |  | 4.6 | 0.29 µM l-1 | 2.4 | Occupancy [8]: 11%; Relative efficacy [9]: 0.29; KA [4]: 2.34; EPMR [6]: inactive
11 | O=C1CCCN1CC#CCN1CCCC1 [OXOTREMORINE] | 6.7 | 49 | 0.42 |  |  | Occupancy [8]: 3.5%; Relative efficacy [9]: 1; ED50 [11]: 0.026 µM l-1; KA [10]: 0.68
12 | C[C@@H]1CCC(=O)N1CC#CCN1CCCC1 | 45 | 141 |  |  | 0.19 | ED50 [7]: 4.8 µmol/kg
13 | C[C@H](C#CCN1CCCC1)N1CCCC1=O |  |  |  |  | 0.26 | 
